{"source": "ChEMBL document CHEMBL4715754", "about": "“Slowing down fat digestion and absorption by an oxadiazolone inhibitor targeting selectively gastric lipolysis” (2016)", "key": {"[1]": {"target": "T1, Gastric triacylglycerol lipase (Canis lupus familiaris) (UniProt P80035)", "T1 sequence (whole entry)": "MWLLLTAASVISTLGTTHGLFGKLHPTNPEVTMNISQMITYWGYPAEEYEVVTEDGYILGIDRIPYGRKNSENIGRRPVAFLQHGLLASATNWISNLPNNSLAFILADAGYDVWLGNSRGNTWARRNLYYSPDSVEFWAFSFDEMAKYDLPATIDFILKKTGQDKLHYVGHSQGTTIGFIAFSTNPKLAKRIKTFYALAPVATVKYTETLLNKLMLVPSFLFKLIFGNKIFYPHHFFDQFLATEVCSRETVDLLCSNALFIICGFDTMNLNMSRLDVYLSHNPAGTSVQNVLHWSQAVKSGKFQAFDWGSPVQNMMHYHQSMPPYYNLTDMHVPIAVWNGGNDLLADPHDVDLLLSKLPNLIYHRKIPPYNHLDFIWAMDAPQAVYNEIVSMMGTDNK", "experiment": "Inhibition of recombinant dog gastric lipase preincubated for 1 hr at 25 degreeC"}, "[2]": {"target": "T1, Gastric triacylglycerol lipase (Canis lupus familiaris)", "experiment": "Inhibition of recombinant dog gastric lipase assessed as residual activity by measuring half-inactivation time at 20:1 molar excess compound concentration preincubated for 1 hr at 25 degreeC", "outline": "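Enzyme pre-incubated with inhibitor (DMSO stock) at fixed molar excess for 1 h at 25 °C without substrate: hCEH x_I=4 (1 mM NaTDC assay), RLL and DGL x_I=20 with 4 mM NaTDC, GPLRP2 x_I=2 with 2 mM NaTDC. Residual activity sampled at intervals by pH-stat on tributyrin emulsion at 37 °C; t1/2 taken at 50% residual activity. DMSO-only controls; at least triplicate.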"}, "[3]": {"target": "T2, Pancreatic triacylglycerol lipase (Homo sapiens) (UniProt P16233)", "T2 sequence (whole entry)": "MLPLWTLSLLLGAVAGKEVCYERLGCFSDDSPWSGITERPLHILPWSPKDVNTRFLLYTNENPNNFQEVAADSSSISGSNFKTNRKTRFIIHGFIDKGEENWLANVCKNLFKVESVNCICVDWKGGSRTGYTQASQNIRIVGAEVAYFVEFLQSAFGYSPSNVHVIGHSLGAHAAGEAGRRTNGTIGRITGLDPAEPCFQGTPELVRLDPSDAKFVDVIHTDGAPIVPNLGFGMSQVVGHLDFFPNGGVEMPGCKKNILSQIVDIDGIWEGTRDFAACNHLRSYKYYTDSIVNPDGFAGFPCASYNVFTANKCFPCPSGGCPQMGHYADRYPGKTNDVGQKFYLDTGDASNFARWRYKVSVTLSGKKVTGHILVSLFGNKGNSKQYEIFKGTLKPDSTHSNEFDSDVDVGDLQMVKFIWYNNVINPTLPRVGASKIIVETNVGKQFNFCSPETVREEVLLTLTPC", "experiment": "Inhibition of human pancreatic lipase at 400:1 molar excess compound concentration preincubated for 30 mins at 25 degreeC relative to control", "outline": "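Pancreatic lipase from human pancreatic juice (54 µg/mL HPL stock) or porcine pancreatic extract (32 µg/mL PPL stock) was held in 10 mM MES pH 7.0, 150 mM NaCl. It was pre-incubated with inhibitor from DMSO stock for 30 min at 25 °C with 4 mM NaTDC at varied molar excess. Residual activity was read by pH-stat on tributyrin at 37 °C, pH 8.0, with 2 mM CaCl₂ and 4 mM NaTDC. x_I50 was taken from residual activity; DMSO-only controls were run.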"}, "[4]": {"target": "T1, Gastric triacylglycerol lipase (Canis lupus familiaris)", "experiment": "Inhibition of recombinant dog gastric lipase assessed as residual activity at 4.1 mg/ml under gastric phase at pH 5.5 using solid test meal measured up to 30 mins relative to control", "settings": "time min <=30", "outline": "(§1)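 Gastric phase: 15 mL liquid or solid test meal (506 mg TAG) premixed with 734 µL of 4.1 mg/mL DMSO stock (2.94 mg, 7.262 µmol), then DGL to 17 µg/mL final, pH 5.5, 37 °C, stirred. Samples at 1, 15, 29 min; residual DGL activity by pH-stat; lipolysis level from TLC-FID of lipid extracts. DMSO-only controls; n = 3.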"}, "[5]": {"target": "T3, Pancreatic triacylglycerol lipase (Sus scrofa) (UniProt P00591)", "T3 sequence (whole entry)": "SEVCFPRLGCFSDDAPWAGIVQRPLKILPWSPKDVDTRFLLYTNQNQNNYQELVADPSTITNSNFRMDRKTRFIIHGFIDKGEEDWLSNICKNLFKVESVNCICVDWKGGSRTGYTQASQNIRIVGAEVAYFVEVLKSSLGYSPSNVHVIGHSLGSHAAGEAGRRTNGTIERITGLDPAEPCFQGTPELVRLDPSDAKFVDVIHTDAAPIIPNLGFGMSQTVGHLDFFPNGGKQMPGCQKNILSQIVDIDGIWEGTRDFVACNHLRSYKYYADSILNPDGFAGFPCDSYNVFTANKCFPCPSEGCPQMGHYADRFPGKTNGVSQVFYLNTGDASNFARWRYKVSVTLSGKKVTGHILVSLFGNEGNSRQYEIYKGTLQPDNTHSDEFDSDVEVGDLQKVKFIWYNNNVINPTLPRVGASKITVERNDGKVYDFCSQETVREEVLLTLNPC", "experiment": "Inhibition of porcine pancreatic lipase assessed as lipolysis level at 4.1 mg/ml under duodenal phase at pH 6.5 using liquid test meal measured at 45 mins (reference value: 58 +/- 3.1 %)", "design": "scale not given: the % may be the effect or the level left"}, "[6]": {"target": "T1, Gastric triacylglycerol lipase (Canis lupus familiaris)", "experiment": "Inhibition of recombinant dog gastric lipase assessed as lipolysis level at 4.1 mg/ml under gastric phase at pH 5.5 using liquid test meal measured up to 30 mins (reference value: 22.3 +/- 1.4 %)", "design": "scale not given: the % may be the effect or the level left", "settings": "time min <=30", "outline": "as §1"}, "[7]": {"target": "T1, Gastric triacylglycerol lipase (Canis lupus familiaris)", "experiment": "Inhibition of recombinant dog gastric lipase preincubated for 1 hr at 25 degreeC relative to orlistat"}, "[8]": {"target": "T4, Pancreatic lipase-related protein 2 (Cavia porcellus) (UniProt P81139)", "T4 sequence (whole entry)": "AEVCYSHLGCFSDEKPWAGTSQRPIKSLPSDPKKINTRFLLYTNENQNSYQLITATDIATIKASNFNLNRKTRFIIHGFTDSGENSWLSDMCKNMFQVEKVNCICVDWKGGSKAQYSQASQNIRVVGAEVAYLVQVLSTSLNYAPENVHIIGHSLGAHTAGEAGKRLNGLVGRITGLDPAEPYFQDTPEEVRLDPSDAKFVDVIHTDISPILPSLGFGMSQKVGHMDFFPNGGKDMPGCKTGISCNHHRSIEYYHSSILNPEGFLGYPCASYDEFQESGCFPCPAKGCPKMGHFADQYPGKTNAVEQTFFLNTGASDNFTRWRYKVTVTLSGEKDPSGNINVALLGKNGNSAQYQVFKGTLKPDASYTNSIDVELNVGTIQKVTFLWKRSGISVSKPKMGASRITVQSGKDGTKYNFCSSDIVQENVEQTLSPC", "experiment": "Inhibition of recombinant guinea pig PL-RP2 expressed in Aspergillus oryzae at 20:1 molar excess compound concentration preincubated for 30 mins at 25 degreeC relative to control"}, "Rattus norvegicus": {"tested_on": "Rattus norvegicus", "experiment": "Inhibition of lipolysis in mesenteric lymph duct-cannulated Wistar rat model assessed as initial velocity of fatty acid output at 5.3 mg/kg supplemented with olive oil emulsion and measured after 24 hrs (reference value: 12.3 +/- 0.46 mg/ml/h)", "assay_type": "functional"}}}
{"smiles": "O=c1oc(OCCOCc2ccccc2)nn1-c1cccc(Oc2ccccc2)c1", "values": [{"measurement": "XI50", "setting": "[1]", "result": 0.5, "unit": "molar excess"}, {"measurement": "T1/2", "setting": "[2]", "result": 1.68, "unit": "min"}, {"measurement": "inhibition", "setting": "[3]", "result": 19.3, "unit": "%"}, {"measurement": "Activity", "setting": "[4]", "result": 2.8, "unit": "%"}, {"measurement": "Activity", "setting": "[5]", "result": 48.1, "unit": "%"}, {"measurement": "Activity", "setting": "[6]", "result": 4.5, "unit": "%"}, {"measurement": "fold change (FC)", "setting": "[7]", "result": 11.2}, {"measurement": "inhibition", "setting": "[8]", "result": 62.1, "unit": "%"}, {"measurement": "V0", "setting": "Rattus norvegicus", "result": 9.8, "unit": "mg/mL/h"}]}
{"smiles": "CCCCCCCCCCC[C@@H](C[C@@H]1OC(=O)[C@H]1CCCCCC)OC(=O)[C@@H](CC(C)C)NC=O", "values": [{"measurement": "XI50", "setting": "[1]", "result": 5.6, "unit": "molar excess"}, {"measurement": "T1/2", "setting": "[2]", "result": 0.59, "unit": "min"}, {"measurement": "inhibition", "setting": "[3]", "result": 91.5, "unit": "%"}, {"measurement": "V0", "setting": "Rattus norvegicus", "result": 4.4, "unit": "mg/mL/h"}]}
